Publication PMC3263504 (Cell Death and Differentiation, 2011)
No end group written: not given here. *: point of attachment. Biotin = O=C1N[C@H]2[C@H](CS[C@H]2CCCCC(=O)*)N1

Legend:
GST-Dom3 = assay: GST pull-down of full-length 3xFLAG-Bcl-2 proteins from COS-1 lysates; format: binding, mouse; conditions: lysates of transfected COS-1 cells, result in words
How it was run: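 Lysates (200 μg) of COS-1 cells transiently transfected with 3xFLAG-Bcl-2, K/D mutant or empty vector, incubated with purified GST-Dom3 (IP3R1 a.a. 923–1581, E. coli BL21(DE3)-expressed, PBS-dialyzed). Beads washed four times in 150 mM NaCl buffer without BSA, eluted in LDS 3 min at 95°C. Anti-FLAG western blot; bands quantified, normalized to GST binding; at least five independent experiments.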

C6 glioma cells [1] = assay: PAC-1-induced apoptosis in C6 glioma cells; format: cell-based, rat; conditions: PAC-1 150 μM, 6 h
How it was run: (§1)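 C6 glioma monolayers in situ electroporated (100 V peak-to-peak, 500 µm electrode gap, low-conductivity sorbitol buffer) with 100 μM DTR and 20 μM peptide. Trigger applied in medium for 6 h: STS 2 μM or PAC-1 150 µM. Apoptosis stained with FITC-VAD-FMK (10 μM, 40 min, 37°C), PFA-fixed, DAPI. Five images inside and five outside the electroporated area; AI inside relative to outside, then vs vehicle (100%).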

GST = assay: SPR, parental GST; format: binding; conditions: GST up to 40 μM, result in words
How it was run: (§2)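 SPR at 25°C. Biotinylated BH4 peptides (200 ng, 58.2 pmol, >80% pure) immobilized on a streptavidin chip in PBS/0.005% P20, pH 7.0. Analyte was GST-Dom3 or parental GST in PBS, 30 μl/min, several concentrations in random order; response in RU. Scrambled-peptide reference cell subtracted. Regeneration with 25 mM NaOH/0.002% SDS. At least three independent chips.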

GST-Dom3 IP3R1 = GST-Dom3 IP3R1 (Mus musculus, UniProt P11881); assay: SPR, GST-Dom3 of IP3R1 on immobilized biotinylated BH4 peptides; format: binding; conditions: association phase, corrected for scrambled peptide, result in words
How it was run: as §2

IP3R = assay: Unidirectional 45Ca2+-flux assay in saponin-permeabilized MEF cells; format: cell-based, mouse; conditions: for effect of alanine mutation on the inhibitory action of BH4-Bcl-2 on IICR: 60 μM mutant peptide, result in words; for effect on IICR (dose-response): 3 μM IP3, result in words
How it was run: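 MEF cells at 30°C permeabilized 10 min with 20 µg/ml saponin (imidazole-KCl, pH 6.8, 1 mM ATP, 1 mM EGTA). Stores loaded 45 min with 150 nM free 45Ca2+, 5 mM ATP, 10 mM NaN3. Efflux medium contained 1 mM EGTA and 4 μM thapsigargin, changed every 2 min. Peptides (alanine mutants 60 μM) added 4 min before IP3 (3 μM, 2 min, after 10 min efflux). Residual Ca2+ released with 2% SDS; read-out fractional loss (%/2 min).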

C6 glioma cells [2] = assay: Staurosporine-induced apoptosis in C6 glioma cells; format: cell-based, rat; conditions: 6 h, result in words
How it was run: as §1

[3] = molecular target: GST-Dom3 (a.a. 923–1581 of IP3R1) (mouse, UniProt P11881 923-1581); assay: SPR
[4] = molecular target: GST-Dom3 IP3R2 (a.a. 913–1562) (mouse, UniProt Q9Z329 913-1562); assay: SPR
[5] = molecular target: GST-Dom3 IP3R3 (a.a. 910–1427) (rat, UniProt Q63269 910-1427); assay: SPR
Sequence of GST-Dom3 IP3R3 (a.a. 910–1427) (Q63269 910-1427): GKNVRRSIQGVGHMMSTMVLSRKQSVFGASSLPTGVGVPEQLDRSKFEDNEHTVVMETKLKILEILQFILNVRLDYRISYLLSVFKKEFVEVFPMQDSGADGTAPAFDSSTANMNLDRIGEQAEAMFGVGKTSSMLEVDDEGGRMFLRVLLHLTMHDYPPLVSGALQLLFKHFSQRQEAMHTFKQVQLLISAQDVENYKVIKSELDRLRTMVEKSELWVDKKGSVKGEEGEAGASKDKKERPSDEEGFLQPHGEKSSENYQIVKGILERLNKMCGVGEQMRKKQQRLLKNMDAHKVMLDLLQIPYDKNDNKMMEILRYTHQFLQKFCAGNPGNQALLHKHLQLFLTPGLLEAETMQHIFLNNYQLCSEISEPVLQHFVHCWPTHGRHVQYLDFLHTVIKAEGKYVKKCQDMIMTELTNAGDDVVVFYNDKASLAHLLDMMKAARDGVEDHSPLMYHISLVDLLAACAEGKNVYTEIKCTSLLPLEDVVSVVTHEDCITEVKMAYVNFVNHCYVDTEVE

Sequence of GST-Dom3 IP3R1 (P11881 923-1581): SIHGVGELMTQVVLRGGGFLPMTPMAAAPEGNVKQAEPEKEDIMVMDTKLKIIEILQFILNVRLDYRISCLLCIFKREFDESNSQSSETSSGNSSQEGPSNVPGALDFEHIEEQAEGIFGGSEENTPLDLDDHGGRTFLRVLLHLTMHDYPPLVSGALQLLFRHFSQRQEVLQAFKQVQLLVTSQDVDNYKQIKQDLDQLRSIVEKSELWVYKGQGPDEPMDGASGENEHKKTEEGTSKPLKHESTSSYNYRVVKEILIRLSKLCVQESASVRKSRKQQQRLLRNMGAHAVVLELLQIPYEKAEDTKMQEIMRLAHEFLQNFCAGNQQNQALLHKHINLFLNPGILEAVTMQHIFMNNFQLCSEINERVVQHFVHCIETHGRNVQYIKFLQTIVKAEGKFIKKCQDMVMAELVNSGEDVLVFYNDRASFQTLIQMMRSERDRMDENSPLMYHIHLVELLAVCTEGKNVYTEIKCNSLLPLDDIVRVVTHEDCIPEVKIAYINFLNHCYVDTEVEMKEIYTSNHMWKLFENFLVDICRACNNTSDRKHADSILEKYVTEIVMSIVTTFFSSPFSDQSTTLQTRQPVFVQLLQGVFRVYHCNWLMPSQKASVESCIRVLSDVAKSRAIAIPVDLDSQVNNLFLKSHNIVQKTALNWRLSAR
Sequence of GST-Dom3 (a.a. 923–1581 of IP3R1) (P11881 923-1581): as above
Sequence of GST-Dom3 IP3R2 (a.a. 913–1562) (Q9Z329 913-1562): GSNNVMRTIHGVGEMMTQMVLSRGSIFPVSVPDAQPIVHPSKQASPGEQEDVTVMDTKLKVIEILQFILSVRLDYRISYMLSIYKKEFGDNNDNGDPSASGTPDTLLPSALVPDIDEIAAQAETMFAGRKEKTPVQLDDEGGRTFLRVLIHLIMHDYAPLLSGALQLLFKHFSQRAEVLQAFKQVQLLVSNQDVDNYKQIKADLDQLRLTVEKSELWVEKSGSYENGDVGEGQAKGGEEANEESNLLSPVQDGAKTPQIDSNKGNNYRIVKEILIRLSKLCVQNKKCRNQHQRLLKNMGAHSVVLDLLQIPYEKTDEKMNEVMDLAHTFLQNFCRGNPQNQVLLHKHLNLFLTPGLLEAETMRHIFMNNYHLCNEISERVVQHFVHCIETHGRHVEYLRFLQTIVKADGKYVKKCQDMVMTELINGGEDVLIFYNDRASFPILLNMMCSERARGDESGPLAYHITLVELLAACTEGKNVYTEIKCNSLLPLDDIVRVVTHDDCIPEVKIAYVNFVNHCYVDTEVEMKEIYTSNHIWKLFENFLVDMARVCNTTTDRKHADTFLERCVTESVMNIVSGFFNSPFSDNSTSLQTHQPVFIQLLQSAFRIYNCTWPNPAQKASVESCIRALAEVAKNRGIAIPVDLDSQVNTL

3xFLAG-Bcl-2 K/D: full-length 3xFLAG-Bcl-2 with Lys17 mutated into Asp, expressed in COS-1 cells
binding to GST-Dom3 compared with wild-type 3xFLAG-Bcl-2 (GST-Dom3): severely compromised

C=CCc1cccc(/C=N/NC(=O)CN2CCN(Cc3ccccc3)CC2)c1O [PAC-1]
apoptosis, share of the cell population (C6 glioma cells [1]): ~15%

Biotin-MSQSNRELVVDFLSYKLSQKGYSW [biotin-BH4-Bcl-Xl]
binding of GST (control) (GST): bound to neither

Biotin-MSQSNRELVVKFLSYKLSQKGYSW [biotin-BH4-Bcl-Xl D/K]
specific binding of GST-Dom3 (resonance units) (GST-Dom3 IP3R1): able to bind GST-Dom3

Biotin-RTGYANAEIVMKYIAEKLSAAGKEW [biotin-BH4-Bcl-2BIND, reference compound]
specific binding of GST-Dom3 (resonance units) (GST-Dom3 IP3R1): did not specifically bind

H20A (RTGYDNREIVMKYIAYKLSQRGYEW)
effect of alanine mutation on the inhibitory action of BH4-Bcl-2 on IICR (IP3R): largest effect on the inhibitory action

K17A (RTGYDNREIVMAYIHYKLSQRGYEW)
effect of alanine mutation on the inhibitory action of BH4-Bcl-2 on IICR (IP3R): largest effect on the inhibitory action

NVYTEIKCNSLLPLDDIVRV [IDP]
effect of IDP on BH4-Bcl-2-mediated protection against STS (C6 glioma cells [2]; IDP co-loaded with BH4-Bcl-2, STS 2 μM): completely suppressed
effect of IDP on the protection by BH4-Bcl-Xl against STS (C6 glioma cells [2]; IDP co-loaded with BH4-Bcl-Xl, STS 2 μM): independent of IDP

R26A (RTGYDNREIVMKYIHYKLSQAGYEW)
effect of alanine mutation on the inhibitory action of BH4-Bcl-2 on IICR (IP3R): largest effect on the inhibitory action

RTGYANAEIVMKYIAEKLSAAGKEW [BH4-Bcl-2BIND, reference compound]
effect on IICR (dose-response) (IP3R): did not inhibit IICR

RTGYDNREIVMKYIHYKLSQRGYEW [BH4-Bcl-2 K/D]
effect on IICR (dose-response) (IP3R): largely ineffective

WYEKQRSLHGIMYYVIEDRNTKGYR [BH4-Bcl-2SCR, reference compound]
effect on IICR (dose-response) (IP3R): did not inhibit IICR

Y21A (RTGYDNREIVMKYIHAKLSQRGYEW)
effect of alanine mutation on the inhibitory action of BH4-Bcl-2 on IICR (IP3R): largest effect on the inhibitory action

Biotin-MSQSNRELVVKFLSYKLSQKGYSW [Biotin-BH4-Bcl-Xl D/K]
binding result [3]: binds

Biotin-RTGYDNREIVMKYIHYKLSQRGYEW [Biotin-BH4-Bcl-2]
binding result [4]: binds
binding result [5]: binds
